For orientation: IC50 means the concentration needed to halve the response being measured. Low readings indicate higher potency, high ones lower potency. A word on the inhibition: it is the drop in the measured response relative to a control, in per cent.

Activity calls are given as the source filed them. No cut-off for these calls is given here.

Experiment [1] has as its target Receptor-type tyrosine-protein phosphatase F (Homo sapiens, UniProt P10586). Briefly: Inhibition of LAR (unknown origin).
Experiment [2] deals with T1, Tyrosine-protein phosphatase non-receptor type 1 (Homo sapiens) (UniProt P18031).
T1 sequence (whole entry): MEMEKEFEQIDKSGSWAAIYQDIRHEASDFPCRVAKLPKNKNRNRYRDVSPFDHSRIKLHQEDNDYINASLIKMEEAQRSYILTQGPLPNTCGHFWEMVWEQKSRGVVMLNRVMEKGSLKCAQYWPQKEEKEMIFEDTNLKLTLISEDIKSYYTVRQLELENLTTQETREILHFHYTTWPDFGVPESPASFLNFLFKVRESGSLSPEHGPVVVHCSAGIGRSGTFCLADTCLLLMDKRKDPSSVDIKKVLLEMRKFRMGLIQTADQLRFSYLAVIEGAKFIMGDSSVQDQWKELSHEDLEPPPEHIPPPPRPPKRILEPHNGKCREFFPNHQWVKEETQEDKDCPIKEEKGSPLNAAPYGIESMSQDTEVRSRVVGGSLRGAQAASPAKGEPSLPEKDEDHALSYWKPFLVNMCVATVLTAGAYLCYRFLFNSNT
Kind of experiment: Inhibition of PTP1B (unknown origin) expressed in CHO cells over-expressing human IR assessed as increase in insulin-mediated IR-beta phosphorylation preincubated for 2 hrs followed by insulin challenge for 10 mins by Western blotting analysis. In kind it is cell-based. In short, it runs like this: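 CHO cells overexpressing human IR, grown in Ham's F-12 with 10% FBS at 37 °C, 5% CO2. Cells were serum-starved 2 h, then exposed to compound for 2 h (0.2% DMSO vehicle; 1 mM sodium orthovanadate as positive control). They were then stimulated with 10 nM insulin for 10 min. Lysates were run on 8% SDS-PAGE and immunoblotted with anti-pTyr, using β-actin as the loading control.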
(Immunoblotting shows a protein as a band on a membrane.)

Experiment [3] has as its target Tyrosine-protein phosphatase non-receptor type 6 (Homo sapiens, UniProt P29350). Briefly: Inhibition of SHP-1 (unknown origin).
Experiment [4] deals with T2, Tyrosine-protein phosphatase non-receptor type 11 (Homo sapiens, UniProt Q06124).
T2 sequence (Q06124 whole entry): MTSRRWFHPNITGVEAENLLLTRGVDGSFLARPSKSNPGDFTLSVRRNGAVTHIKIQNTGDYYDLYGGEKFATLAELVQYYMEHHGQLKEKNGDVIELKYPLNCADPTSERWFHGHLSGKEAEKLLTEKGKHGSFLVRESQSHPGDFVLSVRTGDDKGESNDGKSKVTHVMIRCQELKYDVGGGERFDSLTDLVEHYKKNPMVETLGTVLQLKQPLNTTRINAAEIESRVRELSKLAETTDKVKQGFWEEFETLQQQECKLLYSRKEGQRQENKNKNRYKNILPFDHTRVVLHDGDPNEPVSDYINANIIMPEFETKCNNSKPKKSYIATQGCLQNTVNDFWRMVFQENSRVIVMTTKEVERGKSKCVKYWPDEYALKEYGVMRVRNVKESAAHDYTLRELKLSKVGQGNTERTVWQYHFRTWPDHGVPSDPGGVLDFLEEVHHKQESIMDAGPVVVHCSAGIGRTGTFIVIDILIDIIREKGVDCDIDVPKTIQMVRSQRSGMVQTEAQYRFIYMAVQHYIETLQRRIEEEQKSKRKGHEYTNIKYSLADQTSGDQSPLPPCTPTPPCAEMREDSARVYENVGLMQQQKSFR
Kind of experiment: Inhibition of SHP-2 (unknown origin).

Experiment [5] has as its target T3, Tyrosine-protein phosphatase non-receptor type 1 (Rattus norvegicus) (UniProt P20417).
T3 sequence (whole entry): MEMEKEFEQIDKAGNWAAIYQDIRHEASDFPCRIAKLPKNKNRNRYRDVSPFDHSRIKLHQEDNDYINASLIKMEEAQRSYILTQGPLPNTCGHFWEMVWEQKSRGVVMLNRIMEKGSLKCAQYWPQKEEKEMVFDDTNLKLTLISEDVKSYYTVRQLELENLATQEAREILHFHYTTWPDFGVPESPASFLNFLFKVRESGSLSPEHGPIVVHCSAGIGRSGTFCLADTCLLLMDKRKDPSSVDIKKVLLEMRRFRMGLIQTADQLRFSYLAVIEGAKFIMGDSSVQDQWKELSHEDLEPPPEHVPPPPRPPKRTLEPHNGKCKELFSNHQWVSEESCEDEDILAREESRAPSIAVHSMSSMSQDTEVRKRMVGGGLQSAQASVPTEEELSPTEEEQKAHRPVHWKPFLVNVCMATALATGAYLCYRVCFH
Briefly: Inhibition of PTP1B in rat L6 cells assessed as insulin-induced Akt phosphorylation preincubated for 2 hrs followed by insulin challenge for 10 mins by Western blotting analysis. In kind it is cell-based. The gist of the method: (§1)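 Rat L6 myoblasts were differentiated in DMEM with 2% FBS and used as myotubes 5–7 days later. They were serum-starved 2 h, treated with compound 2 h (0.2% DMSO vehicle), then given 10 nM insulin for 10 min. Lysates were run on 8% SDS-PAGE and immunoblotted for phospho-Akt (Ser473), with β-actin as loading control.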

The target of experiment [6] is T3, Tyrosine-protein phosphatase non-receptor type 1 (Rattus norvegicus). Briefly: Inhibition of PTP1B in rat L6 cells assessed as insulin-stimulated 2-deoxy-[3H]-deoxy-glucose uptake at 20 uM preincubated for 2 hrs followed by insulin challenge for 30 mins. In kind it is cell-based. In short, it runs like this: (§2)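 Differentiated L6 myotubes were serum-starved 2 h, treated with compound, then stimulated with 10 nM insulin for 30 min. Cells were washed in HEPES-buffered saline, pH 7.4, and incubated 15 min with 2-deoxy-[3H]-glucose. After ice-cold PBS washes they were lysed in 0.1% Triton X-100 and radioactivity was counted. Data are averages of at least three independent replicates.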

Experiment [7] has the same target. Kind of experiment: Inhibition of PTP1B in rat L6 cells assessed as insulin-stimulated 2-deoxy-[3H]-deoxy-glucose uptake at 10 uM preincubated for 2 hrs followed by insulin challenge for 30 mins. The format is cell-based. In short, it runs like this:
as §2

The target is the same in experiment [8]. Kind of experiment: Inhibition of PTP1B in rat L6 cells assessed as insulin-stimulated 2-deoxy-[3H]-deoxy-glucose uptake preincubated for 2 hrs followed by insulin challenge for 30 mins. The format is cell-based. In short, it runs like this:
as §2

Experiment [9] has the same target. Kind of experiment: Inhibition of PTP1B in rat L6 cells assessed as insulin-induced Akt phosphorylation at 20 uM preincubated for 2 hrs followed by insulin challenge for 10 mins by Western blotting analysis in presence of wortmannin. The format is cell-based. In short, it runs like this: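 Differentiated L6 myotubes were pretreated with 250 nM wortmannin to block PI3K. They then received 20 μM compound for 2 h and were stimulated with or without 10 nM insulin. Akt phosphorylation was read by immunoblot of lysates with anti-phospho-Akt (Ser473).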

Experiment [10] shares this target. Briefly: Inhibition of PTP1B in rat L6 cells assessed as insulin-induced Akt phosphorylation at 5 to 10 uM preincubated for 2 hrs followed by insulin challenge for 10 mins by Western blotting analysis. In kind it is cell-based. In short, it runs like this: as §1
The next experiment is filed under the species Homo sapiens. Kind of experiment: Selectivity ratio of IC50 for TCPTP (unknown origin) to IC50 for GST-tagged PTP1B (unknown origin).

Receptor-type tyrosine-protein phosphatase F, sequence (P10586 whole entry): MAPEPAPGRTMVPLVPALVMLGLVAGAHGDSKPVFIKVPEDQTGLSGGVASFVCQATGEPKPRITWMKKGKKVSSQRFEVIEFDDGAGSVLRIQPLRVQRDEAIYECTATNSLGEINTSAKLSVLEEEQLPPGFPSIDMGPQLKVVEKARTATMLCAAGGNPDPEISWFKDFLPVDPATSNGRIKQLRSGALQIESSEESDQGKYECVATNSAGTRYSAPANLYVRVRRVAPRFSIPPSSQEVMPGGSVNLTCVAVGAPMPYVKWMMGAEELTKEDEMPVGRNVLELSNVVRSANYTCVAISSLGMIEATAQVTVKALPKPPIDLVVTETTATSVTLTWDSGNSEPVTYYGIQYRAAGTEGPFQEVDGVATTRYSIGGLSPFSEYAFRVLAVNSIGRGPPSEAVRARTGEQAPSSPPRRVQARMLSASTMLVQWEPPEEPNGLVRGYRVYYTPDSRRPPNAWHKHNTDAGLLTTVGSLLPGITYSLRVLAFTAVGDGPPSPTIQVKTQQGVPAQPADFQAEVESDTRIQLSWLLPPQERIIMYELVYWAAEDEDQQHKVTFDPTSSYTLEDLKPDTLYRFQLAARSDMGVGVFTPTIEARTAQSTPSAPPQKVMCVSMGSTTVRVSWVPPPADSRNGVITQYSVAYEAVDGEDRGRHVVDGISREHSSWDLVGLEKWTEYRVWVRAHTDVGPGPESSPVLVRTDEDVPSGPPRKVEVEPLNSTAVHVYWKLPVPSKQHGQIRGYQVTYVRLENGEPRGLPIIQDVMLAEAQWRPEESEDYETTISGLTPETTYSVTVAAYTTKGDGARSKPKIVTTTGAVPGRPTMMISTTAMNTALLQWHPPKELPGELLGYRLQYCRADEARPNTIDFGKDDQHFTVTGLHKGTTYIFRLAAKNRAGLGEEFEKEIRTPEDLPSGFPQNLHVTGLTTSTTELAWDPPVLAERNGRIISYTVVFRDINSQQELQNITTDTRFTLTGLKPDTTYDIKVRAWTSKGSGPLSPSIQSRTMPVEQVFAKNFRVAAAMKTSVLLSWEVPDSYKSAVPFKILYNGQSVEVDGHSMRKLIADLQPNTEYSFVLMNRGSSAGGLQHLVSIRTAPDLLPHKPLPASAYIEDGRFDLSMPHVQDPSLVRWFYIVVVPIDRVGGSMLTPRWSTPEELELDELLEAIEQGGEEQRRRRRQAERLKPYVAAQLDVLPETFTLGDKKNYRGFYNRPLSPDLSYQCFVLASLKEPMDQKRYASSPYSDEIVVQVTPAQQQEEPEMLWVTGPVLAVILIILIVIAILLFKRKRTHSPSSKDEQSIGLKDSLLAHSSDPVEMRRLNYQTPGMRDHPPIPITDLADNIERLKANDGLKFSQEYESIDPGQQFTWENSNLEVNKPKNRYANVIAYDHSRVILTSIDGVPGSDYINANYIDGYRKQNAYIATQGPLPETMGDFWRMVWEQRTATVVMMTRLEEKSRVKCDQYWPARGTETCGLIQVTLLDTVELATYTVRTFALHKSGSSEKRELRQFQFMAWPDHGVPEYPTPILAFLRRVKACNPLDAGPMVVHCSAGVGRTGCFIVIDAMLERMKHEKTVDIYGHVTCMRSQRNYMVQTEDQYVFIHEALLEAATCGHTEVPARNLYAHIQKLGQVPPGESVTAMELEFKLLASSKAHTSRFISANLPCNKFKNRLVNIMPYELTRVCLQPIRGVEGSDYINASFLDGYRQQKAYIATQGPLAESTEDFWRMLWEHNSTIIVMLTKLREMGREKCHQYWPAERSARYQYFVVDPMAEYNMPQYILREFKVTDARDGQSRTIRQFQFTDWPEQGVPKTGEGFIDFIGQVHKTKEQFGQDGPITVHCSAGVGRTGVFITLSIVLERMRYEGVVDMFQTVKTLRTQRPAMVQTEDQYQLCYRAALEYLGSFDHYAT
Tyrosine-protein phosphatase non-receptor type 6, sequence (P29350 whole entry): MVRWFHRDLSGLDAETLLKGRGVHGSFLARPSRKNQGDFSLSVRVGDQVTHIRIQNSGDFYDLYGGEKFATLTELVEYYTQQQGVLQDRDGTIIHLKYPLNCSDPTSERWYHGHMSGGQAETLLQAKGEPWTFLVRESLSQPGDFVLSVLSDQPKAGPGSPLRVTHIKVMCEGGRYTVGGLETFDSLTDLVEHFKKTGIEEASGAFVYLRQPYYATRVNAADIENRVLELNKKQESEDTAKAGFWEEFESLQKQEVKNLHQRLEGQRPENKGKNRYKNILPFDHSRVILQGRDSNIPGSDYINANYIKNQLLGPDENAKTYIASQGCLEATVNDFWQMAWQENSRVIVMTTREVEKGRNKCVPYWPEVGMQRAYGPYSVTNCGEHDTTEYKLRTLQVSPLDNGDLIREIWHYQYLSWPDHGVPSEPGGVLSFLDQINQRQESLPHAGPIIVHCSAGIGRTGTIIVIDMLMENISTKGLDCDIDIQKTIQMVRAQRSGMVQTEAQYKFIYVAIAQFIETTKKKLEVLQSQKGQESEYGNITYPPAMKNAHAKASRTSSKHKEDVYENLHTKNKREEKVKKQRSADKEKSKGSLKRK

In the case of `O=C(CCc1c[nH]c2ccccc12)N[C@@H](Cc1ccc(OCc2ccccc2)cc1)c1nc(C(=O)Nc2cc(F)ccc2C(=O)O)c(-c2ccccc2)s1`, the results for the IC50 in experiment [1], in experiment [3] and in experiment [4] were above 20 µM, 12.6 µM and 9.89 µM, respectively. Moreover, the inhibition entry in [2] was “Dose-dependent effect”; in [5], “Dose-dependent effect”; in [6], 86%; in experiment [7], 40%; in experiment [8], “Dose-dependent effect”. Besides, in experiment [9], the inhibition entry was “inactive”. The inhibition entry in experiment [10] was “Active”. Moreover, the Ratio IC50 in the experiment listed under Homo sapiens was determined as 2.6.
